Results published in the array DNA melting data of Ke et al. (doi:10.1101/2024.01.08.574731).

Legend:
[1] = folding enthalpy; higher = less favourable; fluorescence melt of hairpins on a sequencing array, two-state fit; details: sodium 0.088 M
How it was run: (§1)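 Folding enthalpy and melting temperature were estimated with bootstrapped two-state fits and combined across four replicates by inverse-variance weighting, with fitted temperatures raised by 9.35 °C to match UV melts. The data were Cy3 fluorescence of library hairpins, with annealed Cy3 and quencher oligos, on a sequenced MiSeq flow cell in 50 mM Na-HEPES pH 8.0, 25 mM NaCl, imaged in 2.5 °C steps up to 60 °C and normalised to pre-quench Cy3 and control constructs.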

[2] = melting temperature; fluorescence melt of hairpins on a sequencing array, two-state fit, raised by 9.35 °C to match UV melts; details: sodium 0.088 M
How it was run: as §1

| Sequence | folding enthalpy [1] | Tm [2] |
| --- | --- | --- |
| GCTCGGCGAAAGCCTGGC ((..(((....)))..)) | -12.7 kcal/mol | 53.8 °C |
| GCACTCGAAAGAGTTTGC ((((((....)))..))) | -17.5 kcal/mol | 35.9 °C |
| GCGGCGTTCCGC ((((....)))) | -14.8 kcal/mol | 54.1 °C |
| GATCGTGGTAACGATC ((((((....)))))) | -39.2 kcal/mol | 66.1 °C |
| GCGACGCCGAAAGGCCGC (((..(((....)))))) | -19.1 kcal/mol | 58.1 °C |
| GAGTCTGAAAAGACTC ((((((....)))))) | -38 kcal/mol | 59 °C |
| GTCTGCGAAAGCAAGAC ((((((....))).))) | -26.3 kcal/mol | 60.5 °C |
| GACATACGAAAGTAGTC (((.(((....)))))) | -22.2 kcal/mol | 41.5 °C |
| GCGAACTGTCGC ((((....)))) | -21.4 kcal/mol | 45.5 °C |
| GGGTCTGGAAACAGATCC ((.((((....)))).)) | -43.7 kcal/mol | 51.9 °C |
| GTTAGGAAACTAAC (((((....))))) | -15.7 kcal/mol | 41.4 °C |
| CGACCGCGGAAACGCTCG (((..(((....)))))) | -11.2 kcal/mol | 34 °C |
| GCGGAATGCCGC ((((....)))) | -24.3 kcal/mol | 53 °C |
| GTCTGGCGAAAGCCGAC (((.(((....)))))) | -16 kcal/mol | 55.8 °C |
| GTATGTGGAAACACATAC (((((((....))))))) | -42.4 kcal/mol | 56 °C |
| GCTGAGCGAAAGCTCCGC ((.((((....)))).)) | -19.7 kcal/mol | 57.7 °C |
| GGTGGCGAAAGCCCTACC ((((((....)))..))) | -13.2 kcal/mol | 36.1 °C |
| GTAGCAGGAAACTGCTAC (((((((....))))))) | -32.7 kcal/mol | 66.2 °C |
| GCGGCATCCCGC ((((....)))) | -20.7 kcal/mol | 56.4 °C |
| GCGACGCTCGC ((((...)))) | -15.3 kcal/mol | 50 °C |
| GTGACGGCGAAAGCCCAC (((..(((....)))))) | -12.1 kcal/mol | 44.3 °C |
| GGGTCAGAAATGACCC ((((((....)))))) | -34.5 kcal/mol | 65.1 °C |
| GAGCCTGGAAACAGGCCC (.(((((....))))).) | -10.9 kcal/mol | 47.8 °C |
| GTGTAGAAATACAC (((((....))))) | -21.8 kcal/mol | 41.6 °C |

| Sequence | folding enthalpy [1] | Tm [2] |
| --- | --- | --- |
| GGGACTCGAAAGAGCCC (((.(((....)))))) | -28.8 kcal/mol | 54.9 °C |
| GCAAACGAAAGTTTATGC ((((((....)))..))) | -17.2 kcal/mol | 31.9 °C |
| GCTGGCGGAAACGCTAGC (((.(((....))).))) | -40.5 kcal/mol | 59.1 °C |
| GGCACGACGAAAGTCGCC (((..(((....)))))) | -8.64 kcal/mol | 38.4 °C |
| GAGCCTGGAAACAAGCTC ((((.((....)).)))) | -29.8 kcal/mol | 38.6 °C |
| GACACCCGAAAGGGCGTC (((.(((....))).))) | -36.7 kcal/mol | 58.9 °C |
| GGTGTAGGAAACTGCACC ((((.((....)).)))) | -44.5 kcal/mol | 52.7 °C |
| GATCATGCTCATGATC ((((((....)))))) | -44.1 kcal/mol | 51.3 °C |
| GATCGTCACACGATC ((((((...)))))) | -37.8 kcal/mol | 57 °C |
| GGCCTCGAAAGAGAGCC ((((((....))).))) | -37.5 kcal/mol | 58.1 °C |
| GATCCTTTCAAGGATC ((((((....)))))) | -33.3 kcal/mol | 57.7 °C |
| GGTAGAGGAAACTCTACC (((((((....))))))) | -46.8 kcal/mol | 57.8 °C |
| GTGGCCGGAAACGGCTAC ((.((((....)))).)) | -20.4 kcal/mol | 60.3 °C |
| GCGATGCGAAAGCCACGC (((..((....))..))) | -21.1 kcal/mol | 52.1 °C |
| GCCTTGCGAAAGCTAAGC ((.(.((....)).).)) | -9.38 kcal/mol | 45.8 °C |
| GATCTGAGTTCAGATC ((((((....)))))) | -43.7 kcal/mol | 49.9 °C |
| GCTCAGCGAAAGCGGGGC ((.(.((....)).).)) | -25.5 kcal/mol | 59.9 °C |
| GATCCTTCACAGGATC ((((((....)))))) | -34.7 kcal/mol | 51.7 °C |
| GATCGGCCTTCCGATC ((((((....)))))) | -41.3 kcal/mol | 56.1 °C |
| GATCGGCCCTCCGATC ((((((....)))))) | -39.9 kcal/mol | 56.7 °C |
| GAAGGGGGAAACCCTTTC (((.(((....))).))) | -18.7 kcal/mol | 41.1 °C |
| GCGATGCATCGC ((((....)))) | -32.1 kcal/mol | 59.6 °C |
| GTGTCGACGAAAGTCCAC (((..(((....)))))) | -17.8 kcal/mol | 37.2 °C |
| GATCCGGTGTCGGATC ((((((....)))))) | -37.2 kcal/mol | 57.6 °C |

| Sequence | folding enthalpy [1] | Tm [2] |
| --- | --- | --- |
| GGCTATGAAAATAGCC ((((((....)))))) | -45.7 kcal/mol | 59.1 °C |
| GTGCGAGGAAACTTGCGC (.((.((....)).)).) | -18.1 kcal/mol | 46 °C |
| GATCGTTCGCACGATC ((((((....)))))) | -38 kcal/mol | 54.2 °C |
| GGGACACGAAAGTGCCCC (((.(((....))).))) | -37.8 kcal/mol | 63.1 °C |
| GACCGGAAACGGTC (((((....))))) | -28.3 kcal/mol | 67.5 °C |
| GGTTTTGGAAACGAAATC (.(((.(....).))).) | -12.1 kcal/mol | 25.2 °C |
| GGGTCCGAAAGGACGCCC ((((((....)))..))) | -10.3 kcal/mol | 48.9 °C |
| GGACGGCGAAAGCCTTCC (((.(((....))).))) | -22.6 kcal/mol | 52.5 °C |
| GCGTAAACACGC ((((....)))) | -19.5 kcal/mol | 50.4 °C |
| GTAGAACGAAAGTTTAC (((.(((....)))))) | -9.99 kcal/mol | 27.4 °C |
| GATCGAAGGCTCGATC ((((((....)))))) | -31 kcal/mol | 50.1 °C |
| GTGGACGAAAGTCTACAC ((((((....)))..))) | -16.3 kcal/mol | 51.2 °C |
| GGCAGCACGAAAGTGGCC (((..(((....)))))) | -22.3 kcal/mol | 51 °C |
| GAATAGGGAAACCCATTC ((((.((....)).)))) | -17.1 kcal/mol | 29.5 °C |
| GCAACGCGAAAGCGCCGC ((..(((....)))..)) | -9.13 kcal/mol | 40.8 °C |
| GACGAGCGAAAGCTGGTC (((.(((....))).))) | -31.2 kcal/mol | 54.8 °C |
| GTACATCGAAAGATATAC (((.(((....))).))) | -16 kcal/mol | 29.6 °C |
| GGGGTCGCGAAAGCGCCC (((..(((....)))))) | -16.4 kcal/mol | 60.7 °C |
| GTCTCCGGAAACAGAGAC (((((.(....).))))) | -25.8 kcal/mol | 38.3 °C |
| GCTCAGGGAAACCCGAGC ((((.((....)).)))) | -35.8 kcal/mol | 51.3 °C |
| GCAAGGGCGAAAGCCTGC (((..(((....)))))) | -14 kcal/mol | 50.9 °C |
| GAACAGAAATGTTC (((((....))))) | -18.1 kcal/mol | 41.4 °C |
